Each structure is given as a SMILES string.

Assay [1] addresses T1, Fibroblast growth factor receptor 1 (Homo sapiens, UniProt P11362). The experiment in a line: Inhibition of N-terminal GST-tagged recombinant human FGFR1 (456 to 765 residues) expressed in baculovirus infected insect Sf21 cells after 25 mins using KKKSPGEYVNIEFG peptide substrate by scintillation counting analysis.
Target sequence in this assay (P11362 whole entry, the tested form may be a part): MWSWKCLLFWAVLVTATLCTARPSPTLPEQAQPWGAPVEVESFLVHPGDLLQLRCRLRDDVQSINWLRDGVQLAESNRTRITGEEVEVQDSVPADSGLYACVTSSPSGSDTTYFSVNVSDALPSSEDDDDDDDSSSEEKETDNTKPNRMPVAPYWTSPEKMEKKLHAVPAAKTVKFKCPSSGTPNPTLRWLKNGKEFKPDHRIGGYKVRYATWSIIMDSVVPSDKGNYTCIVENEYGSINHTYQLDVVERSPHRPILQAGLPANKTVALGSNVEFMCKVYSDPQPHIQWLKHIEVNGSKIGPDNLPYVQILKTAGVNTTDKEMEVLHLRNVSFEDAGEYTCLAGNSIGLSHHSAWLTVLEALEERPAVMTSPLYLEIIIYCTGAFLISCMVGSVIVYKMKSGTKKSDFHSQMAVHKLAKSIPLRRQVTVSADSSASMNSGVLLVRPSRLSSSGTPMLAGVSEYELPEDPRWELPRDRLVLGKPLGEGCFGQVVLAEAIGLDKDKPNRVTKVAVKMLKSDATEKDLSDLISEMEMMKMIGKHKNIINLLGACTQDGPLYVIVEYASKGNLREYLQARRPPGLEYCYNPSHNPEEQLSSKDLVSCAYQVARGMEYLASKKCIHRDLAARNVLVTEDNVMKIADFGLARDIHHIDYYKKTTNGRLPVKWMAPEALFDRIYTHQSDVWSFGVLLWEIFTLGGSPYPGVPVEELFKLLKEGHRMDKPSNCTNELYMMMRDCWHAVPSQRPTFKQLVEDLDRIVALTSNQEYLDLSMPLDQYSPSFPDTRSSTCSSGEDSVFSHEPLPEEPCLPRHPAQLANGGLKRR
Assay [2] can be described thus: Cytotoxicity against human KG1 cells assessed as cell viability after 72 hrs by MTT assay. To be noted: KG-1, 72 h. In general terms: Tetrazolium assays rely on reduction of a dye to a coloured formazan, in cell work by metabolically active cells.
Another assay concerns HEK293. In words: Cytotoxicity against HEK293 cells assessed as cell viability after 72 hrs by MTT assay. To be noted: Homo sapiens, HEK293, 72 h.
The target of assay [3] is T1, Fibroblast growth factor receptor 1. The experiment in a line: Inhibition of N-terminal GST-tagged recombinant human FGFR1 (456 to 765 residues) expressed in baculovirus infected insect Sf21 cells assessed as residual activity at 10 uM. Put shortly:
(§1)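 This is a seven-kinase selectivity panel run according to the enzyme supplier's (Millipore) protocols. The reaction mixture contained 100 µM ATP. Activity is reported as residual activity.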
Target sequence in this assay (P11362 22-822 limits assumed): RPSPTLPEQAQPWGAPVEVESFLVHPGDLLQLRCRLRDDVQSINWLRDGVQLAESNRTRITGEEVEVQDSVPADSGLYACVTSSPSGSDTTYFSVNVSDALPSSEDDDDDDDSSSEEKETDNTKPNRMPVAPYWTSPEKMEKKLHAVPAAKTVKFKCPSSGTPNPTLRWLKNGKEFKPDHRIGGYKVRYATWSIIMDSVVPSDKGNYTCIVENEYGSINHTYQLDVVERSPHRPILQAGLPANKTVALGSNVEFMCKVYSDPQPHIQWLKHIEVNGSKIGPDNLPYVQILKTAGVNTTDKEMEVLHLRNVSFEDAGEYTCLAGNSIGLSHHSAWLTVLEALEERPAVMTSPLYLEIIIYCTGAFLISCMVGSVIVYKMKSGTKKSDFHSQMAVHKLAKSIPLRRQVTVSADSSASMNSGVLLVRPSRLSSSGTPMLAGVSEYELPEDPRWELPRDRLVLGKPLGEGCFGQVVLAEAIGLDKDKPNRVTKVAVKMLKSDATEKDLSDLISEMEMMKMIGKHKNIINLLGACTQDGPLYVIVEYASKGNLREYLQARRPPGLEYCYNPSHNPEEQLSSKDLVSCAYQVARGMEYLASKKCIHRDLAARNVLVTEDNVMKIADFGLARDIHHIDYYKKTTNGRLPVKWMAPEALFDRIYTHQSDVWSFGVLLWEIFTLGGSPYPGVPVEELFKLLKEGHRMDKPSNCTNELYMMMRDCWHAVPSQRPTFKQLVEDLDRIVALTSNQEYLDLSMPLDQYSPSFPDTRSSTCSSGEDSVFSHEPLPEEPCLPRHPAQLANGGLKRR

Assay [4] deals with Angiopoietin-1 receptor (Homo sapiens) (UniProt Q02763). The experiment in a line: Inhibition of N-terminal His6-tagged recombinant human Tie2 residues 771-end expressed in baculovirus infected insect Sf21 cells assessed as residual activity at 10 uM. Put shortly: as §1
Sequence of Angiopoietin-1 receptor (Homo sapiens) (Q02763 whole entry, the tested form may be a part): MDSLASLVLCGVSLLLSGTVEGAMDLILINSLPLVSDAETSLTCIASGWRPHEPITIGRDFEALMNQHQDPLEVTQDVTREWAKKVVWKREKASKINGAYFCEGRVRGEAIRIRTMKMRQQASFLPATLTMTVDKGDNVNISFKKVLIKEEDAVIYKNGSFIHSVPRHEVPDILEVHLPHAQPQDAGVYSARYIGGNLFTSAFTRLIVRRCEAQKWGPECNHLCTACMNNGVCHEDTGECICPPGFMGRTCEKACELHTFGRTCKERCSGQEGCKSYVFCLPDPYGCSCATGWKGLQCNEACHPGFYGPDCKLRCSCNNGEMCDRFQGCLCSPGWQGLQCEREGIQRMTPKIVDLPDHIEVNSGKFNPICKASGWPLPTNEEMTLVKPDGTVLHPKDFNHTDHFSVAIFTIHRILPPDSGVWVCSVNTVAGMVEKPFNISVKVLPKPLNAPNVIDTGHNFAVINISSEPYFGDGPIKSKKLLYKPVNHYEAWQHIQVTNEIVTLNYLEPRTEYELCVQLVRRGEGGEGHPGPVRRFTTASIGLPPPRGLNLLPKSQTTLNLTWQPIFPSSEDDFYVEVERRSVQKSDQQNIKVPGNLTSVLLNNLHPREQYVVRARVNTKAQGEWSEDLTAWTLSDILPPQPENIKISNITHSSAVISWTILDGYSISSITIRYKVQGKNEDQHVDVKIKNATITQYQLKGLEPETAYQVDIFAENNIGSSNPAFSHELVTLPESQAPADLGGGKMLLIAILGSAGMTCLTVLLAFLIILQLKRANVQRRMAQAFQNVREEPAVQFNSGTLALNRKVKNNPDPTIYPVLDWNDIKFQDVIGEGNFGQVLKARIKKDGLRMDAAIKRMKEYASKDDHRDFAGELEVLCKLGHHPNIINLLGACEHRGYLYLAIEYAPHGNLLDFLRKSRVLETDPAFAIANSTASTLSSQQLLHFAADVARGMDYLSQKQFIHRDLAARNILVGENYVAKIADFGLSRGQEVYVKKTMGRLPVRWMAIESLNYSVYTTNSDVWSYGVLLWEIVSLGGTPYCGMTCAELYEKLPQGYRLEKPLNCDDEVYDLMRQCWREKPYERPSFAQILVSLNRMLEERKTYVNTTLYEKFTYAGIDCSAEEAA
In assay [5] the target is Hepatocyte growth factor receptor (Homo sapiens) (UniProt P08581). In words: Inhibition of N-terminal His6-tagged recombinant human c-Met residues 974-end expressed in baculovirus infected insect Sf21 cells assessed as residual activity at 10 uM. An outline of the steps:
as §1

Assay [6] addresses T2, Aurora kinase A (Homo sapiens) (UniProt O14965).
T2 sequence (whole entry): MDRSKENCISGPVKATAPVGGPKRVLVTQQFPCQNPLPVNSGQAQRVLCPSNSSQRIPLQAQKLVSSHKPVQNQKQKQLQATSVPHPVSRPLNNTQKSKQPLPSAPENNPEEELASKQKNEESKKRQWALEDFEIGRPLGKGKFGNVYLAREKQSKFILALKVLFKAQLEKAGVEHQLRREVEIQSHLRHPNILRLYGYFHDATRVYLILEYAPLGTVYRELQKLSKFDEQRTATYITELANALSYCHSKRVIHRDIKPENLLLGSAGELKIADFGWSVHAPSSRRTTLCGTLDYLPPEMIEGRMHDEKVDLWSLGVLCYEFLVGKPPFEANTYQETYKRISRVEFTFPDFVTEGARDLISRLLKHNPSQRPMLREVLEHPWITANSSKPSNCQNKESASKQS
In words: Inhibition of N-terminal His6-tagged recombinant full length human Aurora A expressed in Sf21 cells assessed as residual activity at 10 uM. Put shortly:
as §1

Assay [7] addresses Mitogen-activated protein kinase 10 (Homo sapiens) (UniProt P53779). In words: Inhibition of N-terminal His6 tagged recombinant full length human JNK3 expressed in Sf21 cells assessed as residual activity at 10 uM. An outline of the steps: as §1
The target of assay [8] is Casein kinase 2 (Homo sapiens) (UniProt P67870+P68400+P19784+Q8NEV1). In words: Inhibition of recombinant full length human Casein Kinase 2 expressed in insect Sf21 cells assessed as residual activity at 10 uM. Put shortly: as §1
Assay [9] concerns the target T3, Mitogen-activated protein kinase kinase kinase 5 (Homo sapiens) (UniProt Q99683).
T3 sequence (whole entry): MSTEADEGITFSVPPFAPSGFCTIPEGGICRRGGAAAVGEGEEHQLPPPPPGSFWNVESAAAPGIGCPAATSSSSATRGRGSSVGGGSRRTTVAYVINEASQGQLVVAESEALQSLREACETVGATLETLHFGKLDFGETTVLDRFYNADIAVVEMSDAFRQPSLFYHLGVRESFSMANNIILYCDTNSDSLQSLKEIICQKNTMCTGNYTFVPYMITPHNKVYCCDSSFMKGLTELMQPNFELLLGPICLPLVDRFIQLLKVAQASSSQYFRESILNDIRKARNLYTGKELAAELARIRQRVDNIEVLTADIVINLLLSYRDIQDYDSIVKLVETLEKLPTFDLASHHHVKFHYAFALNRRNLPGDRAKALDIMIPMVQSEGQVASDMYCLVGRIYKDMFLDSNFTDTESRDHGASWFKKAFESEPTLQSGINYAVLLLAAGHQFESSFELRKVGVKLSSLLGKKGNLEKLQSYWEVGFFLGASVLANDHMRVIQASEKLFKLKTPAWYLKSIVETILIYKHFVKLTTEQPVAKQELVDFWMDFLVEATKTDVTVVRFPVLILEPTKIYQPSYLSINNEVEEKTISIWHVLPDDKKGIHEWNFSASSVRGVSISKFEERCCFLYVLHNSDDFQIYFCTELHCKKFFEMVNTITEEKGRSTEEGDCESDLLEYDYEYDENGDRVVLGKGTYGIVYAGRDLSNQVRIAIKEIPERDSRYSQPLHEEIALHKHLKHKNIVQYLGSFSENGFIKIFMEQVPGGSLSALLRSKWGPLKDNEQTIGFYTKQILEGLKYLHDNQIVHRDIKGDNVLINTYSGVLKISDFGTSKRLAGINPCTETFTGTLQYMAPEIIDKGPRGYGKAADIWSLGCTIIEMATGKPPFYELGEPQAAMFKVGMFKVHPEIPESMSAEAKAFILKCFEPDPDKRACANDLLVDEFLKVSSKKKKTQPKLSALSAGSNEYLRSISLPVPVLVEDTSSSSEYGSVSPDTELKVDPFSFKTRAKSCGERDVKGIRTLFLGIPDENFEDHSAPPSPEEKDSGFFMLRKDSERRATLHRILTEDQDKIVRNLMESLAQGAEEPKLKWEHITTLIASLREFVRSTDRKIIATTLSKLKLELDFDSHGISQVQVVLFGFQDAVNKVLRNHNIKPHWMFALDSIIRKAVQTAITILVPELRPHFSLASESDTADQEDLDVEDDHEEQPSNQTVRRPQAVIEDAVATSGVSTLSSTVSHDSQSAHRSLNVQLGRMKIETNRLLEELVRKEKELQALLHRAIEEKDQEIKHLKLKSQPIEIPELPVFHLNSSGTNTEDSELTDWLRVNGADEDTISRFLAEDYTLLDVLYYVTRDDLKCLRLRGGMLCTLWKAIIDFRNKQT
In words: Inhibition of N-terminal GST/C-terminal His6-tagged recombinant human ASK1 (649 to 946 amino acids) expressed in Escherichia coli assessed as residual activity at 10 uM. An outline of the steps:
as §1

Sequence of Mitogen-activated protein kinase 10 (Homo sapiens) (P53779 whole entry): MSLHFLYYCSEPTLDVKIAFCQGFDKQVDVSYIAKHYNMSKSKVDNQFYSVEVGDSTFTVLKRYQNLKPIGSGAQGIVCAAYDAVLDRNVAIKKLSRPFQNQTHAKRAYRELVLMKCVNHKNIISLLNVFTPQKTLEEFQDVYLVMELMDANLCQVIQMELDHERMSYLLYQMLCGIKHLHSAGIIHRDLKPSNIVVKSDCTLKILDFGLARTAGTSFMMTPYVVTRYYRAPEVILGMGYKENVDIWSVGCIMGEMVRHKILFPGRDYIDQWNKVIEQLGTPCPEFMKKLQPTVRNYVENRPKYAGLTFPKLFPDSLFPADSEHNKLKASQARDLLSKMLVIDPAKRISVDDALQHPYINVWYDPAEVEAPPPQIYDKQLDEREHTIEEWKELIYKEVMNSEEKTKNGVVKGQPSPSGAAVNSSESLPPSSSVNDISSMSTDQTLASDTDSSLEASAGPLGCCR
Sequence of Hepatocyte growth factor receptor (Homo sapiens) (P08581 whole entry, the tested form may be a part): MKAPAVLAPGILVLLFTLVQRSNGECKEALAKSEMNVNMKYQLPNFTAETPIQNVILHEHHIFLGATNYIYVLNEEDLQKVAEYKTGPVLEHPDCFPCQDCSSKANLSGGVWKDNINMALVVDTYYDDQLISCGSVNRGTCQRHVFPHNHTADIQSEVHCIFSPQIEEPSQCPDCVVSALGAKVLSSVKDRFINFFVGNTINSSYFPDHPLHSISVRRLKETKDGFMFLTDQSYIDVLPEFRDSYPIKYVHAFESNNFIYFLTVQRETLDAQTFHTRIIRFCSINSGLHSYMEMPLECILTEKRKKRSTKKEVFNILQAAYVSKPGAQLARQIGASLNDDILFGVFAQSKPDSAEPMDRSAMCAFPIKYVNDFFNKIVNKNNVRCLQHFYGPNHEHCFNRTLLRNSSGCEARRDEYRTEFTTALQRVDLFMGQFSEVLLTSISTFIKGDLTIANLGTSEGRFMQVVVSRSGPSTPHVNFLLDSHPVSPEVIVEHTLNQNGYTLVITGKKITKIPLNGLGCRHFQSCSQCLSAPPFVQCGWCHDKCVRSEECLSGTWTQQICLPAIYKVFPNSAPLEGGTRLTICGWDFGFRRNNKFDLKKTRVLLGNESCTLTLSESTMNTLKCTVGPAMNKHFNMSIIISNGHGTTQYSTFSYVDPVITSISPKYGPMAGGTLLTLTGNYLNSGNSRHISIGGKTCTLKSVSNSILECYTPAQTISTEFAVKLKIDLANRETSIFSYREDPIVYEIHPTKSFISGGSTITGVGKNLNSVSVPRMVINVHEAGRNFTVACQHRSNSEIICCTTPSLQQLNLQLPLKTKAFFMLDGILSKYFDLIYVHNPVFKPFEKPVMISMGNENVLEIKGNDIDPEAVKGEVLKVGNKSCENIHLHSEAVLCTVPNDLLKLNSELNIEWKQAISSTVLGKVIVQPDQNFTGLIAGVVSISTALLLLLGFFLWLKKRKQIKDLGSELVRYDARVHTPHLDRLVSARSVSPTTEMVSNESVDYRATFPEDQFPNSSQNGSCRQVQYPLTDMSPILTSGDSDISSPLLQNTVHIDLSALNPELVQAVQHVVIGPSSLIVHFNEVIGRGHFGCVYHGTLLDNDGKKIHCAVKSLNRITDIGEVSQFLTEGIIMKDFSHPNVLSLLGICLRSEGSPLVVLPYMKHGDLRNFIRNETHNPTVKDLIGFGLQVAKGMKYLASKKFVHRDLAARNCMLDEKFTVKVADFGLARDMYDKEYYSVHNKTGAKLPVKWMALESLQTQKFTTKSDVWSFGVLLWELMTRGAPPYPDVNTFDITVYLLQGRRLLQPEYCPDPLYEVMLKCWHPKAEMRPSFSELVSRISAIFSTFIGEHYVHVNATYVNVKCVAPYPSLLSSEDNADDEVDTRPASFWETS

For orientation: IC50 means the concentration that inhibits the measured activity by half. Regarding `CCOc1ccccc1N1CC(=O)C(c2nc3ccccc3[nH]2)=C1N`, the IC50 in assay [1] was over 30 µM.

On to `NC1=C(c2nc3ccccc3[nH]2)C(=O)CN1c1cccc(O)c1`, for which the IC50 in assay [1] was 0.32 µM; in [2], 9.3 µM; in the assay with HEK293, over 50 µM. In addition, the Activity was 2.1% in assay [3]; 84.7% in assay [4]; 128% in [5]; 85.8% in assay [6]; 118% in assay [7]; 81.4% in assay [8]. In addition, the Activity in [9] was 95.7%.

For the compound `Cc1ccc(N2CC(=O)C(c3nc4ccccc4[nH]3)=C2N)cc1`, in assay [1], the IC50 was over 30 µM.

In the case of `NC1=C(c2nc3ccccc3[nH]2)C(=O)CN1c1ccccc1`, in [1], the IC50 is over 30 µM.

As for `COc1ccc(Cl)cc1N1CC(=O)C(c2nc3ccccc3[nH]2)=C1N`, the IC50 (in [2]; with HEK293) was over 50 µM in each case.

As to `COc1ccc(N2CC(=O)C(c3nc4ccccc4[nH]3)=C2N)c(OC)c1`, the IC50 in [1] is over 30 µM.

With `Cc1ccc2nc(C3=C(N)N(c4cccc(O)c4)CC3=O)[nH]c2c1`, the 50% inhibitory concentration (IC50) in [1] was 0.63 µM; in assay [2], 5.6 µM; with HEK293, over 50 µM. In addition, the Activity was found to be 5% in assay [3]; 92.7% in [4]; 92.5% in assay [5]; 75.8% in [6]; 101% in assay [7]; 77.3% in assay [8]. In [9], the Activity came to 91.6%.

As for `Cc1cccc(N2CC(=O)C(c3nc4ccccc4[nH]3)=C2N)c1`, the IC50 in assay [1] is over 30 µM.

Consider `NC1=C(c2nc3ccccc3[nH]2)C(=O)CN1c1ccccc1Cl`, for which, in [1], the IC50 was over 30 µM.

With `NC1=C(c2nc3ccccc3[nH]2)C(=O)CN1c1ccc(F)cc1`, in [1], the IC50 is 27 µM.

Consider `NC1=C(c2nc3ccccc3[nH]2)C(=O)CN1c1ccccc1F`, for which, in assay [1], the IC50 is over 30 µM.

These data come from ChEMBL document CHEMBL3779808, “Design, synthesis and biological evaluation of 5-amino-4-(1H-benzoimidazol-2-yl)-phenyl-1,2-dihydro-pyrrol-3-ones as inhibitors of protein kinase FGFR1” (Bioorg Med Chem, 2016).
